These results are taken from publication PMC6435016 (Biophysics and Physicobiology, 2019).

Data set [1] relates to intracellular tail of inducible T-cell co-stimulator. Description: SPR binding to intracellular tail of inducible T-cell co-stimulator. The settings on record: data not shown. (Surface plasmon resonance follows binding to a sensor surface in real time, without labels.)
Data set [2] concerns CD28 (biotinylated 41-residue phosphopeptide corresponding to cytoplasmic region of CD28). Description: SPR binding to immobilized CD28 cytoplasmic phosphopeptide. The note with it: 25°C.
Data set [3] is described as follows: CD thermal stability / transition curve at 222 nm. The class given is physicochemical. The settings on record: following dissociation of the dimer. The gist of the method:
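Human Grb2 SH2 (residues 60–152) expressed as GST fusion in E. coli BL21(DE3); monomer and dimer split by gel filtration. 0.04 mg mL⁻¹ in PBS pH 7.4, 1.0 cm cell; 222 nm signal heated 20–80°C at 1.0°C min⁻¹. Tm from two-state fit, zero heat-capacity change. Samples heated to 50°C, cooled to 20°C, then rerun by far-UV CD and SEC (PBS, 280 nm).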

For data set [4] the following is noted: fluorescence and SEC; similar to Grb2 SH2 dimer dissociating at 40–45°C; ref [39]; cited from earlier work.
Data set [5] in a line: SEC analysis of monomer/dimer state. In kind it is physicochemical. The note with it: data not shown. (SEC sorts molecules by how far they enter the pores of the column.)

Turning to “W121S: Grb2 SH2 mutant, Trp121 replaced by Ser, by site-directed mutagenesis”, the “binding to intracellular tail of inducible T-cell co-stimulator” value in data set [1] is “could not bind”. Also, in data set [2] (monomer and dimer of W121S at 800, 1600, 3200, 6400 nM), the “ability to bind to CD28” value is recorded as “loses the ability to bind to CD28”.
As to “monomer: SH2 domain of human Grb2 (residues 60–152), monomer fraction purified by gel filtration”, the “temperature of denaturation of monomer” value in data set [3] was “around 60 °C”. The “Ka,kin” value in data set [2] (association constant calculated from the two kinetic rate constants) is 117000 M⁻¹.

B1: Gads SH2: SH2 domain of Grb2-related adaptor downstream of Shc (Gads) (protein)
chain: WFHEGLSRHQAENLLMGKEVGFFIIRASQSSPGDFSISVRHEDDVQHFKVMRDNKGNYFLWTEKFPSLNKLVDYYRTNSISRQKQIFLRDRT
In the case of B1, in data set [4], the “thermal transition (dimer to monomer)” value is reported as “A similar transition was recently reported”. Moreover, in data set [5], the oligomeric state entry is given as “exists as a monomer with a small population of dimers”.
